High-throughput results as filed in PubChem BioAssay.
In the library only some 2.3% were active in any assay of this set; here they are far more common.
PRMT1 FP inh – inhibitors of human PRMT1; recombinant PRMT1, activity-based probe fluorescence polarization; inhibition, % at 2.79 µM; Q99873; hit rate 1.3% among 370,000; AID 652257;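 active = inhibition above about 21% made by adding two undisclosed values, limit read from the data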
PME-1 primary – PME-1 (human) inhibition. hit rate 0.53% among 320,000. recombinant PME-1, FP-Rh probe fluorescence polarization. inhibition, % at 5.9 µM;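 active = inhibition above the campaign mean of all compounds plus 3 SD, cut at about 26% in these data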;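 note: competitive labeling of PME-1 active site by serine hydrolase directed probe; 0% = PME-1 with DMSO and 100% = wells lacking PME-1 enzyme; inhibitors block probe labeling so polarization falls and inhibition rises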
Target sequence (Q9Y570 whole entry, looked up): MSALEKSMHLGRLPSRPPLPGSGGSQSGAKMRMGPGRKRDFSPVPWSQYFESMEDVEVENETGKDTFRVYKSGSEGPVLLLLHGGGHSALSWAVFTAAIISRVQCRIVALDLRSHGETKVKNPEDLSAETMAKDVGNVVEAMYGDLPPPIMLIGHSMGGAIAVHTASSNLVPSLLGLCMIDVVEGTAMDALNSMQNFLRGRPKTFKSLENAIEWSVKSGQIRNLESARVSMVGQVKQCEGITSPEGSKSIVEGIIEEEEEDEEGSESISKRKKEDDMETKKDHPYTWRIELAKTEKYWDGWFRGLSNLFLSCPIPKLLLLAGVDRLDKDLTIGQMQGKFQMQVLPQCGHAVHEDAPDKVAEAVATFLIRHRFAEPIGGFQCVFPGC
Fam108B inh – blocks mouse Fam108B hydrolase in RBBP9 counter-screen; AID 1947; recombinant Fam108B, FP-Rh probe fluorescence polarization; hit rate 0.33% among 300,000; inhibition, % at 9.51 µM;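 active = inhibition above the screen mean inhibition plus 3 SD, computed separately per campaign, cut at about 18% in these data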;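 note: inhibitors lower polarization as less probe binds the enzyme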
GSTO1 counter – blocks human GSTO1 in RBBP9 counter-screen; P78417; recombinant GSTO1, activity-based probe fluorescence polarization; inhibition, % at 5.96 µM; hit rate 1.1% among 300,000;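 active = inhibition above the campaign mean inhibition plus 3 SD, cut at about 35% in these data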;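 note: 0% = GSTO1-1 with DMSO and 100% = wells lacking GSTO1-1 enzyme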
RBBP9 inhibitor – blocks human serine hydrolase RBBP9. O75884. recombinant RBBP9, FP-Rh probe fluorescence polarization. inhibition, % at 7.94 µM. hit rate 0.2% among 220,000;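 active = inhibition above the campaign mean of all tested compounds plus 3 SD, cut at about 14% in these data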;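 note: plate controls were DMSO wells with RBBP9 for no effect and wells lacking RBBP9 protein for full effect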
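System: RBBP9 protein / Quantity: 2.5 µM RBBP9 dispensing solution, before mixing / Also added: Serine-hydrolase probe FP-Rh, 375 nM pre-mixing / Dosing: 7.94 µM single dose, 0.794% DMSO / Timing: enzyme-compound preincubation 30 min, then probe labeling 45 min, 25 °C / Signal: FP readout at 525/598 nm / Controls: DMSO-treated enzyme wells and wells lacking RBBP9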
PAD4 inh – blocks human protein arginine deiminase 4; recombinant PAD4, RCA probe fluorescence polarization; inhibition, % at 6.36 µM; hit rate 0.41% among 330,000; AID 485272;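 active = percent inhibition above a cutoff equal to the mean of all tested compounds plus 3 SD, cut at about 15% in these data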;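 note: 0% = PAD4 with RCA probe and DMSO and 100% = probe without PAD4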
Active calls of the source: *; . = no result given.

SMILES	PRMT1 FP inh	PME-1 primary	Fam108B inh	GSTO1 counter	RBBP9 inhibitor	PAD4 inh
O=C(Nc1ccc(Cc2ccncc2)cc1)c1cccc([N+](=O)[O-])c1	-1	1	0	5	-12	-6
O=C(COC(=O)c1ccccc1)Nc1ncc([N+](=O)[O-])s1	25*	.	.	.	.	-4
Cc1ccc(C(C)C)c(OCc2nnc3n2CCCCC3)c1	-1	-1	4	-6	-3	-5
Cc1cccc(C(=O)N/C(=C\c2ccco2)C(=O)N2CCCC2)c1	23*	1	4	2	.	-1
CC(C)(C)c1ccc(-c2nnc(SCCN3C(=O)c4ccccc4C3=O)o2)cc1	3	-4	0	-6	-9	3
CN(CC(=O)N1CCN(c2ccccn2)CC1)S(=O)(=O)c1ccc(Br)cc1	-1	4	-10	-4	-10	0
O=[N+]([O-])c1ccc(O)c(/C=N/n2c(-c3ccccc3)n[nH]c2=S)c1	-1	4	2	7	.	0
COCCCNC(=O)c1ccc2c3c(onc13)-c1ccccc1C2=O	.	-10	1	44*	2	-16
O=C(NCCc1ccccc1)c1ccc2nc(-c3ccco3)c(-c3ccco3)nc2c1	.	30*	11	46*	-4	-19
Fc1cccc2sc(Nc3nc4cc5c(cc4s3)OCO5)nc12	0	72*	17	1	6	-2
CCCCNC(=O)c1cc(-c2ccccc2)sc1N	11	.	.	.	.	.
Cc1nn(-c2ccccc2)c2c1C1(C(=O)N3c4c(cccc41)C(C)CC3(C)C)C(C#N)=C(N)O2 (centres undefined)	4	1	-1	11	-6	0
CCCC(=O)N(C1CC(C)C(C#N)(C#N)C1(C#N)C#N)N(C)C (centres undefined)	22*	-2	1	0	-7	0
O=C(OCn1ncc(Br)c(Br)c1=O)c1ccc(F)cc1	.	-4	-11	36*	0	26*
CCOC(=O)C1=C(C)Nc2ccccc2N/C1=N\S(=O)(=O)c1cccc(Cl)c1	6	26*	.	.	.	2
CCCCNC(=O)NNC(=O)c1ccoc1C	3	-6	1	4	-10	1
COc1ccc(C(C(=O)NC(C)C)N(C(=O)CCC(=O)Nc2nccs2)c2ccccc2F)cc1 (centres undefined)	-2	4	-4	-2	-4	-2
N#Cc1c(N)nc2c3c(sc(=N)c2c1N)NC(=O)CC3c1ccccc1 (centres undefined)	8	29*	9	-12	-1	-2
O=C(CSc1nnc(SCc2cccc3ccccc23)s1)N/N=C/c1c[nH]c2ccccc12	-2	26*	34*	-19	-2	4
CCCCN(C)CCC(=O)Nc1ccc(OC)cc1OC	-1	-4	0	3	-9	1
Cc1ccc(-c2nc3c(Cl)cc(C(F)(F)F)cn3c2Cc2ccccc2C(F)(F)F)cc1	1	.	.	.	.	.
O=C1CCCC2=C1C(c1ccccc1)NC(=S)N2 (centres undefined)	4	-2	0	2	-3	2
Cn1c2ccccc2c2cc(/C=N/NC(=O)c3ccc(O)cc3O)ccc21	.	47*	15	-51	.	-5
CCCN1C2CCCC1CC(NC(=O)c1ccc(OC)cc1)C2 (centres undefined)	-6	-2	2	7	.	-3
O=C1C(=Cc2ccc(Br)o2)C(=O)c2ccccc21	.	-7	55*	33	-4	1
SMILES	PRMT1 FP inh	PME-1 primary	Fam108B inh	GSTO1 counter	RBBP9 inhibitor	PAD4 inh
CN1OC[C@@H]2CN3C(=NCCc4ccccc4)Sc4ccccc4[C@@H]3C[C@@H]21	19	.	.	.	.	.
CCN(CC)c1ccc(S(=O)(=O)N2CCOCC2)cc1NC(=O)CN1CCN(Cc2ccccc2)CC1	8	59*	4	-6	-5	-6
CC(=O)Nc1ccc(N(C(=O)Cn2nnc3ccccc32)C(C(=O)NC2CCCC2)c2ccc(O)c(O)c2)cc1 (centres undefined)	2	-6	-4	43*	-11	-2
Cc1csc(N/N=C/c2ccccc2F)n1	20	1	-1	2	.	-8
CCC1CCCCN1S(=O)(=O)c1ccc(NC(=O)c2ccncc2)cc1 (centres undefined)	1	2	-3	-5	.	-3
Cc1cccc(C)c1-n1nnnc1C1c2ccccc2C(=O)N1CCc1ccccc1F (centres undefined)	4	.	.	.	.	.
CN1C(=O)CC(Sc2ccccc2C(=O)O)C1=O (centres undefined)	7	3	-3	7	-9	1
CCCCN1C(=O)Cc2c1nc(N)c1c(N)nc(N(CCC)CCC)c(C#N)c21	17	24	9	73*	7	-14
